# Test results: the RNAGym collection of RNA variant scans (doi:10.1101/gad.245936.114)
# Fewer inactive variants are shown than the library holds.
# B1: tRNA (parent)
# chain: CUCUCGGUAGCCAAGUUGGUUUAAGGCGCAAGACUUUAAUUUAUCACUACGAAAUCUUGAGAUCGGGCGUUCGACUCGCCCCCGGGAGAUUUUUUCCUCGAGCAA
# Variants of: B1
# Assay: nonsense suppression (GFP-seq) (ratio to wild type); higher = more function; SUP4oc tRNA, yeast GFP reporter sort-seq
# How it was run: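 Each variant's nonsense suppression (GFPSEQ) is a cell-share-weighted bin median GFP/RFP relative to the unmutated parent tRNA. Yeast with genome-integrated tRNA variants from a ~3% random-mutation library, a galactose-driven GFP ochre reporter and RFP were grown in raffinose/galactose medium with 80 mg/L adenine, then sorted into GFP/RFP bins for Illumina sequencing. Variants needed ≥100 reads and ≥30 cells.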
row,Variant,nonsense suppression
1,CUCUCGGUAGCCAAGUUGGUUUAAGGCGCAAGACUUUAAUUUAUCACUACGAAACCCUGAGAUCGGGCGUUCGACUCGCCCCCGGGAGAUUUUUUCCUCGAGCAA [U55C U57C],0.026
2,CUCUCGGUAGCCAAGUUGGUUUAAGGCGCAAGACCUUAAUUUAUCACUACGAAAUCUUGAGAUCGGGCGUUCGGCUCGCCCCCGGGAGAUUUUUUCCUCGAGCAA [U35C A74G],≤ 0.026
3,CUCUCGGUGGUCAAGUUGGUUUAAGGCGCAAGACUUUAAUUUAUCACUACGAAAUCUUGAGAUCGGGCGUUCGACUCGCCCCCGGGAGAUUUUUUCCUCGAGCAA [A9G C11U],0.0313
4,CUCUCGGUAGCCAAGUUGGUUUAAGGCGCAAGACUUUAAUUUAUCACUACGAACUCUAGAGAUCGGGCGUUCGACUCGCCCCCGGGAGAUUUUUUCCUCGAGCAA [A54C U58A],0.135
5,CUCUCGGUAGCCAAGUUGGUUUAAGGCCCAAGACUUUAAUUUAUCACUACGAAAUCUUGCGAUCGGGCGUUCGACUCGCCCCCGGGAGAUUUUUUCCUCGAGCAA [G28C A60C],0.235
6,CUCUCAGUAGCCAAGUUGGUUUAACGCGCAAGGCUUUAAUUUAUCACUACGAAAUCUUGAGAUCGGGCGUUCGACUCGCCCCCGGGAGAUUUUUUCCUCGAGCAA [G6A G25C A33G],≤ 0.026
7,CUCUCGGUAGCCAAGUUGGUUUAAGGCGCAAGACUUUAAUUUAUCACUACGAAAUCUCGAGAUCGGGCGUUCAACUCGCCCCCGGGAGAUUUUUUCCUCGAGCAA [U58C G73A],0.0472
8,CUCUCGGUAGCCAAGUUGGUUUAAGGCGCAACACUUUAAUUUAUCACUACGAAAUGUUGCGAUCGGGCGUUCGACUCGCCCCCGGGAGAUUUUUUCCUCGAGCAA [G32C C56G A60C],0.275
9,CUAUCGGUAGCCAAGUUGGUUUAAGGCGCAAGACUUUAAUUUAUCACUACGAAAUCUUGAGAUCGGGCGUUAGACUCGCCCCCGGGAGAUUUUUUCCUCGAGCAA [C3A C72A],≤ 0.026
10,CUUUCGGUGGCCAAGUUGGUUUAAGGCGCAAGACUUUAAUUUAUCACUACGAAAUCUUGAGAUCGGGCGUUCGACUCGCCCCCGGGAGAUUUUUUCCUCGAGCAA [C3U A9G],0.195
11,CUCUCGGUAGCCAAGUUGGUUUAAGGUGCAAGACUUUAAUUUAUCACUACGAAAUCUAGAGAUCGGGCGUUCGACUCGCCCCCGGGAGAUUUUUUCCUCGAGCAA [C27U U58A],≤ 0.026
12,CUCUCGGUAGCCAAGUUGGUUUAAGGCGCAUGACUUUAAUUUAUCACUACGAAAUCUUGAGAUCGGGCGCUCGACUCGCCCCCGGGAGAUUUUUUCCUCGAGCAA [A31U U70C],≤ 0.026
13,CUCUCGGUAGCCAAGUUGGUUUACGGCGCAAGACUUUAAUUUAUCACUACGAAAUCUUGAGAUCGGGCGUUCGACUCGCCCCCGGGAGCUUUUUUCCUCGAGCAA [A24C A89C],0.0925
14,CUCUCGGUAGCCAAGUUGGUUUAAGGCGCAAGACUUUAAUUUAUCACUACGAAAUCUUGAAAUCAGGCGUUCGACUCGCCCCCGGGAGAUUUUUUCCUCGAGCAA [G61A G65A],0.127
15,CUCUCGGUAGCCACGUUGGUUUAAGGCGCAAGACUUUAAUUUAUCACUACGAAAUCUUUAGAUCGGGCGUUCGACUCGCCCCCGGGAGAUUUUUUCCUCGAGCAA [A14C G59U],≤ 0.026
16,CUCUCGGUAGCCAAGUUGGUUUAAGGCGCAAGACUUUAAUUUAUCACUACGAAAUCUUGAUAGCGGGCGUUCGACUCGCCCCCGGGAGAUUUUUUCCUCGAGCAA [G61U U63G],0.232
17,CUCUCGGUAGUCAAGUUGUUUUAAGGCGCAAGACUUUAAUUUAUCACUACGAAAUCUUGAGAUAGGGCGUUCGACUCGCCCCCGGGAGAUUUUUUCCUCGAGCAA [C11U G19U C64A],≤ 0.026
18,CACACGGUAGCCAAGUUGGUUUAAGGCGCAAGACUUUAAUUUAUCACUACGAAAUCUUGAGAUCGGGCGUUCGACUCGCCCCCGGGAGAUUUUUUCCUCGAGCAA [U2A U4A],0.0323
19,CUCUUGGUAGCCGCGUUGGUUUAAGGCGCAAGACUUUAAUUUAUCACUACGAAAUCUUGAGAUCGGGCGUUCGACUCGCCCCCGGGAGAUUUUUUCCUCGAGCAA [C5U A13G A14C],≤ 0.026
20,CUCUCGGUAGCCAAGUUGGUUUAAGGGGCAAGACUUUAAUUUAUCACUACGAAAACUUGCGAUCGGGCGUUCGACUCGCCCCCGGGAGAUUUUUUCCUCGAGCAA [C27G U55A A60C],0.809
21,CUCUCGGUAGCCAAGUGGGUUUAUGGCGCAAGACUUUAAUUUAUCACUACGAAAUCUUGAGAUCGGGCGUUCGACUCGCCCCCGGGAGAUUUUUUCCUCGAGCAA [U17G A24U],0.159
22,CUCUCGGUAGCCAAGUUGGUUUAAGGCGCAAGACUUUAAUUUAUCACUACGAAAUCUUGAGAUCGGGCUUGCGACUCGCCCCCGGGAGAUUUUUUCCUCGAGCAA [G69U U71G],≤ 0.026
23,CGCUCGGUAGCCAAGUUGGUUUAAGGCGCAAGACUUUAAUUUAUCACUACGAAAUCUUGAGAUCGGGCGUUCGACUCGCCCCGGGGAGAUUUUUUCCUCGAGCAA [U2G C83G],≤ 0.026
24,CUCUCGGUAGCCAAGUUGGUUUAAGUCUCAAGACUUUAAUUUAUCACUACGAAAUCUUGAGAUCGGGCGUUCGACUCGCCCCCGGGAGAUUUUUUCCUCGAGCAA [G26U G28U],≤ 0.026
25,CUCUCGGUAGCCCAGUUGGUUUAAGGCGCAAGACUUUAAUUUAUCACUACGAAAUCUUGAGGUCGGGCGUUCGACUCGCCCCCGGGAGAUUUUUUCCUCGAGCAA [A13C A62G],0.0702
26,CUCUCGGUAGCCAAGUUGGUUUAAGGCGCAAGACUUUAAUUUAUCACUACGAAAUCUUGAAAACGGGCGUUCGACUCGCCCCCGGGAGAUUUUUUCCUCGAGCAA [G61A U63A],0.304
27,CUCUGGGUAGCCAAGUUGGUUUAAGGCGCAAGACUUUAAUUUAUCACUACGAAACCUUGAGAUCGGGCGCUCGACUCGCCCCCGGGAGAUUUUUUCCUCGAGCAA [C5G U55C U70C],≤ 0.026
